Measured values taken from ChEMBL document CHEMBL1149773, “Synthesis, determination of the lipophilicity, anticancer and antimicrobial properties of some fused 1,2,4-triazole derivatives” (Eur J Med Chem, 2008).
Calls of active or inactive are those of the source. No cut-off for these calls is given here.

Tests used:
[1] = Lipophilicity, log kw in dioxane aqueous system at pH 3.5; format: physicochemical; conditions: buffer
Summary of the method: (§1)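 RP-HPLC on an octadecyl silica column (150 × 4.6 mm, 5 µm) at 22 ± 1 °C, flow 1.0 mL min⁻¹, UV detection at 254 nm. Mobile phase was methanol, acetonitrile or dioxane with water and 0.01 M phosphate buffer pH 3.5 containing 0.05 M DEA. log k_W was extrapolated to pure water by regression.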

[2] = Lipophilicity, log kw in acetonitrile aqueous system at pH 3.5; format: physicochemical; summary of the method: as §1
[3] = Lipophilicity, log kw in methanol aqueous system at pH 3.5; format: physicochemical; summary of the method: as §1
[4] = Growth inhibition of human skin fibroblast at 126.7 uM; format: cell-based; conditions: human skin fibroblasts, read-out: GI
Summary of the method: (§2)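 Vero, LS180, SiHa, T47D or primary HSF cells were seeded at 10^4 cells per mL and preincubated in microtiter plates. Compounds were added at 10 or 50 µg mL⁻¹ (printed µM equivalents depend on the compound) and incubated 72 h. End-point was BrdU labelling read spectrophotometrically on an ELISA reader. Growth inhibition is % versus untreated controls; triplicates.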

[5] = Growth inhibition of african green monkey Vero cells at 25.3 uM; format: cell-based; conditions: chlorocebus sabaeus, read-out: GI; summary of the method: as §2
[6] = Growth inhibition of african green monkey Vero cells at 126.7 uM; format: cell-based; conditions: chlorocebus sabaeus, read-out: GI; summary of the method: as §2
[7] = Growth inhibition of human LS180 cells at 25.3 uM; format: functional; conditions: read-out: GI; summary of the method: as §2
[8] = Growth inhibition of human LS180 cells at 126.7 uM; format: functional; conditions: read-out: GI; summary of the method: as §2
SiHa [9] = assay: Growth inhibition of human SiHa cells at 25.3 uM; format: functional; conditions: read-out: GI; summary of the method: as §2
SiHa [10] = assay: Growth inhibition of human SiHa cells at 126.7 uM; format: functional; conditions: read-out: GI; summary of the method: as §2
T47D [11] = assay: Growth inhibition of human T47D cells at 25.3 uM; format: functional; conditions: read-out: GI; summary of the method: as §2
T47D [12] = assay: Growth inhibition of human T47D cells at 126.7 uM; format: functional; conditions: read-out: GI; summary of the method: as §2
[13] = Antiproliferative activity against human skin fibroblast assessed as cell viability at 1 uM by MTT assay; format: cell-based; conditions: human skin fibroblasts, read-out: Activity
Summary of the method: (§3)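 Log-phase cells, kept in supplemented RPMI 1640 (HSF in DMEM/10% FBS) at 37 °C, 5% CO2, were exposed 24 h to 1, 50 or 100 µM compound from DMSO. They were washed, given 0.5 mg/mL MTT in HEPES buffer pH 7.4 for 45 min at 37 °C, and formazan was dissolved in DMSO and read at 570 nm. Values are % viability versus control from three independent measurements.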

[14] = Antiproliferative activity against human skin fibroblast assessed as cell viability at 50 uM by MTT assay; format: cell-based; conditions: human skin fibroblasts, read-out: Activity
Summary of the method: (§4)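 MTT viability assay on primary human skin fibroblasts grown in DMEM with 10% FBS and penicillin/streptomycin. Compounds were dissolved in DMSO and given at 1, 50 or 100 µM for 24 h. Cells were washed in HEPES-buffered medium (pH 7.4) and then given MTT 0.5 mg mL⁻¹ for 45 min at 37 °C. Formazan was dissolved in DMSO and read at 570 nm. Viability is % of control; three independent measurements.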

[15] = Antiproliferative activity against human skin fibroblast assessed as cell viability at 100 uM by MTT assay; format: cell-based; conditions: human skin fibroblasts, read-out: Activity; summary of the method: as §4
[16] = Antiproliferative activity against human RPMI cells assessed as cell viability at 1 uM by MTT assay; format: functional; conditions: read-out: Activity; summary of the method: as §3
[17] = Antiproliferative activity against human RPMI cells assessed as cell viability at 50 uM by MTT assay; format: functional; conditions: read-out: Activity; summary of the method: as §3
[18] = Antiproliferative activity against human RPMI cells assessed as cell viability at 100 uM by MTT assay; format: functional; conditions: read-out: Activity; summary of the method: as §3
HeLa [19] = assay: Antiproliferative activity against human HeLa cells assessed as cell viability at 1 uM by MTT assay; format: functional; conditions: read-out: Activity; summary of the method: as §3
HeLa [20] = assay: Antiproliferative activity against human HeLa cells assessed as cell viability at 50 uM by MTT assay; format: functional; conditions: read-out: Activity; summary of the method: as §3
HeLa [21] = assay: Antiproliferative activity against human HeLa cells assessed as cell viability at 100 uM by MTT assay; format: functional; conditions: read-out: Activity; summary of the method: as §3
[22] = Growth inhibition of human skin fibroblast at 25.3 uM; format: cell-based; conditions: human skin fibroblasts, read-out: GI; summary of the method: as §2
LS180 [23] = assay: Induction of DNA damage in human LS180 cells at 29.3 uM; format: functional, cell-based
Summary of the method: (§5)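 Cells were treated at 29.3 µM (10 µg mL⁻¹) and washed twice with PBS. DNA was isolated with lysis buffer plus proteinase K, or cells were lysed as agarose plugs. Samples ran on 1% agarose with propidium iodide at 120 V for 1.5 h at room temperature […]. Experiments were repeated three times. The comet assay was also run on T47D.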

LS180 [24] = assay: Effect on superoxide dismutase gene expression in human LS180 cells at 29.3 uM; format: functional, cell-based
Summary of the method: (§6)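 LS180 and T47D cells were incubated at 29.3 µM (10 µg mL⁻¹). SOD gene expression was visualised by electrophoresis on 1% agarose gel against an untreated control.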

T47D [25] = assay: Effect on superoxide dismutase gene expression in human T47D cells at 29.3 uM; format: functional, cell-based; summary of the method: as §6
Vero = assay: Induction of DNA damage in african green monkey Vero cells at 29.3 uM; format: cell-based; conditions: chlorocebus sabaeus; summary of the method: as §5
SiHa [26] = assay: Induction of DNA damage in human SiHa cells at 29.3 uM; format: functional, cell-based; summary of the method: as §5
T47D [27] = assay: Induction of DNA damage in human T47D cells at 29.3 uM; format: functional, cell-based; summary of the method: as §5
[28] = Growth inhibition of human skin fibroblast at 29.3 uM; format: cell-based; conditions: human skin fibroblasts, read-out: GI; summary of the method: as §2
[29] = Growth inhibition of human skin fibroblast at 146.7 uM; format: cell-based; conditions: human skin fibroblasts, read-out: GI; summary of the method: as §2
[30] = Growth inhibition of african green monkey Vero cells at 29.3 uM; format: cell-based; conditions: chlorocebus sabaeus, read-out: GI; summary of the method: as §2
[31] = Growth inhibition of african green monkey Vero cells at 146.7 uM; format: cell-based; conditions: chlorocebus sabaeus, read-out: GI; summary of the method: as §2
[32] = Growth inhibition of human LS180 cells at 29.3 uM; format: functional; conditions: read-out: GI; summary of the method: as §2
[33] = Growth inhibition of human LS180 cells at 146.7 uM; format: functional; conditions: read-out: GI; summary of the method: as §2
SiHa [34] = assay: Growth inhibition of human SiHa cells at 29.3 uM; format: functional; conditions: read-out: GI; summary of the method: as §2
SiHa [35] = assay: Growth inhibition of human SiHa cells at 146.7 uM; format: functional; conditions: read-out: GI; summary of the method: as §2
T47D [36] = assay: Growth inhibition of human T47D cells at 29.3 uM; format: functional; conditions: read-out: GI; summary of the method: as §2
T47D [37] = assay: Growth inhibition of human T47D cells at 146.7 uM; format: functional; conditions: read-out: GI; summary of the method: as §2

Clc1ccc(N2CCn3c(COc4ccc(Cl)cc4Cl)nnc32)cc1
logKw [1]: 4.15
logKw [2]: 3.75
logKw [3]: 4.85
inhibition at 126.7 µM [4]: 10%
inhibition at 25.3 µM [5]: 20%
inhibition at 126.7 µM [6]: 28%
inhibition of growth at 25.3 µM [7]: 48%
inhibition of growth at 126.7 µM [8]: 54%
inhibition of growth at 25.3 µM (SiHa [9]): 35%
inhibition of growth at 126.7 µM (SiHa [10]): 41%
inhibition of growth at 25.3 µM (T47D [11]): 28%
inhibition of growth at 126.7 µM (T47D [12]): 48%
viability at 1 µM [13]: 83%
viability at 50 µM [14]: 83.9%
viability at 100 µM [15]: 86.8%
viability at 1 µM [16]: 98.4%
viability at 50 µM [17]: 24.4%
viability at 100 µM [18]: 24.5%
viability at 1 µM (HeLa [19]): 68.4%
viability at 50 µM (HeLa [20]): 59.9%
viability at 100 µM (HeLa [21]): 56.3%
inhibition at 25.3 µM [22]: 7%

Cc1cc(Cl)ccc1OCc1nnc2n1CCN2c1ccccc1
logKw [1]: 1.17
Activity (LS180 [23]): Active
Activity (LS180 [24]): Active
Activity (T47D [25]): Active
Activity (Vero): Active
Activity (SiHa [26]): Active
Activity (T47D [27]): Active
logKw [2]: 1.36
logKw [3]: 1.62
inhibition at 29.3 µM [28]: 4%
inhibition at 146.7 µM [29]: 8%
inhibition at 29.3 µM [30]: 20%
inhibition at 146.7 µM [31]: 20%
inhibition of growth at 29.3 µM [32]: 35%
inhibition of growth at 146.7 µM [33]: 39%
inhibition of growth at 29.3 µM (SiHa [34]): 30%
inhibition of growth at 146.7 µM (SiHa [35]): 30%
inhibition of growth at 29.3 µM (T47D [36]): 25%
inhibition of growth at 146.7 µM (T47D [37]): 40%
viability at 1 µM [13]: 79.2%
viability at 50 µM [14]: 76.8%
viability at 100 µM [15]: 72.5%
viability at 1 µM [16]: 112%
viability at 50 µM [17]: 114%
viability at 100 µM [18]: 108%
viability at 1 µM (HeLa [19]): 65.6%
viability at 50 µM (HeLa [20]): 75.1%
viability at 100 µM (HeLa [21]): 75.9%
